Results taken from ChEMBL document CHEMBL4138245, “Design and synthesis of novel quinacrine-[1,3]-thiazinan-4-one hybrids for their anti-breast cancer activity” (Eur J Med Chem, 2018).
Calls of active or inactive are those of the source. The rule behind the calls is not given here.

Key:
[1] = Selectivity index, ratio of compound concentration for cell killing activity in human 184B5 cells to compound concentration for cell killing activity in human PC3 cells; type: toxicity, cell-based; conditions: 184B5 cells versus PC3 cells, read-out: Selectivity Index
MCF-10A = experiment: Antiproliferative activity against human MCF10A cells at 1 to 2 uM up to 96 hrs by SRB assay; type: cell-based
[2] = molecular target: Serine/threonine-protein kinase mTOR (Homo sapiens) (UniProt P42345); experiment: Inhibition of mTOR pathway in human MCF7 cells assessed as reduction in S6K phosphorylation at Ser371 residue at 2 uM after 6 to 24 hrs by Western blot method; type: cell-based
MCF7 [3] = experiment: Effect on Cyclin-D protein expression in human MCF7 cells at 2 uM after 24 to 72 hrs by Western blot method; type: functional, cell-based
[4] = Selectivity index, ratio of compound concentration for cell killing activity in human 184B5 cells to compound concentration for cell killing activity in human BT474 cells; type: toxicity, cell-based; conditions: 184B5 cells versus BT474 cells, read-out: Selectivity Index
MDA-MB-231 = experiment: Antiproliferative activity against human MDA-MB-231 cells assessed as compound concentration required to show complete inhibition of cell viability up to 96 hrs by SRB assay; type: functional
[5] = Selectivity index, ratio of compound concentration for cell killing activity in human MCF10A cells to compound concentration for cell killing activity in human BT20 cells; type: toxicity, cell-based; conditions: MCF10A cells versus BT20 cells, read-out: Selectivity Index
[6] = Selectivity index, ratio of compound concentration for cell killing activity in human MCF10A cells to compound concentration for cell killing activity in human LNCAP cells; type: toxicity, cell-based; conditions: MCF10A cells versus LNCAP cells, read-out: Selectivity Index
MCF7 [7] = experiment: Cell cycle arrest in human MCF7 cells assessed as DNA content at 2 uM after 24 hrs by BrdU incorporation assay (reference value: 32.9%); type: functional
[8] = Selectivity index, ratio of compound concentration for cell killing activity in human MCF10A cells to compound concentration for cell killing activity in human SK-BR-3 cells; type: toxicity, cell-based; conditions: MCF10A cells versus SK-BR-3 cells, read-out: Selectivity Index
MCF7 [9] = experiment: Inhibition of DNA replication in human MCF7 cells assessed as EdU incorporation at 2 uM pretreated for 48 hrs followed by EdU addition at final 45 mins of 48 hrs incubation time (reference value: 45 to 63%); type: functional; set-up: scale not given: the % may be the effect or the level left
184B5 = experiment: Cell cycle arrest in human 184B5 cells at 2 uM after 48 hrs by propidium iodide staining based flow cytometry; conditions: 184b5, 48 h
How it was run: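 MCF7, MDA-MB231 and non-cancer 184B5 breast cells exposed to 2 μM for 48 h, then cell-cycle analysis by flow cytometry; duplicates, repeated three times.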

[10] = Selectivity index, ratio of compound concentration for cell killing activity in human 184B5 cells to compound concentration for cell killing activity in human NCI-H1975 cells; type: toxicity, cell-based; conditions: 184B5 cells versus NCI-H1975 cells, read-out: Selectivity Index
[11] = Selectivity index, ratio of compound concentration for cell killing activity in human MCF10A cells to compound concentration for cell killing activity in human CAMA1 cells; type: toxicity, cell-based; conditions: MCF10A cells versus CAMA1 cells, read-out: Selectivity Index
MDA-MB-468 = experiment: Antiproliferative activity against human MDA-MB-468 cells after 48 hrs by SRB assay; type: functional, cell-based; conditions: MDA-MB-468, 48 h
How it was run: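 SRB assay: 5,000-10,000 cells/well plated, 24 h at 37 °C/5% CO2 before drug; seven concentrations from 100 μM down (two- to ten-fold serial dilutions, DMSO ≤0.1% final) for 48 h; TCA fixation (10% final, 60 min, 4 °C), 0.4% SRB in 1% acetic acid, solubilized in 10 mM Tris base, absorbance 515-564 nm; growth = (Ti−Tz)/(C−Tz)×100; IC50 from sigmoidal variable-slope fit; triplicates, ≥2 independent experiments.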

[12] = Selectivity index, ratio of compound concentration for cell killing activity in human MCF10A cells to compound concentration for cell killing activity in human MCF7 cells; type: toxicity, cell-based; conditions: MCF10A cells versus MCF7 cells, read-out: Selectivity Index

**Q.** For COc1ccc2nc3cc(Cl)ccc3c(NCCCN3C(=O)CCSC3c3cccs3)c2c1 (stereo unspecified), which selectivity ratio [1] is on record?
**A.** The selectivity ratio was 3 to 6.

**Q.** And the Activity (MCF-10A)?
**A.** Its Activity is “Non-Toxic”.

**Q.** And the inhibition [2]?
**A.** Its inhibition is “inactive”.

**Q.** What about the Activity (MCF7 [3]) of the same compound?
**A.** Its Activity is “inactive”.

**Q.** What about the selectivity ratio [4] of the same compound?
**A.** The selectivity ratio was 3 to 6.

**Q.** What about the Activity (MDA-MB-231) of the same compound?
**A.** The Activity was 2 µM.

**Q.** What about the selectivity ratio [5] of the same compound?
**A.** Its selectivity ratio is 3 to 6.

**Q.** And the selectivity ratio [6]?
**A.** Its selectivity ratio is 3 to 6.

**Q.** What about the Activity (MCF7 [7]) of the same compound?
**A.** The Activity was 0.7%.

**Q.** What about the selectivity ratio [8] of the same compound?
**A.** The selectivity ratio was 3 to 6.

**Q.** And the Activity (MCF7 [9])?
**A.** The Activity was 5%.

**Q.** What about the Activity (184B5) of the same compound?
**A.** Its Activity is “Non-Toxic”.

**Q.** And the selectivity ratio [10]?
**A.** The selectivity ratio was 3 to 6.

**Q.** What about the selectivity ratio [11] of the same compound?
**A.** Its selectivity ratio is 3 to 6.

**Q.** And the IC50 (MDA-MB-468)?
**A.** The IC50 was 1730 nM.

**Q.** What about the selectivity ratio [12] of the same compound?
**A.** The selectivity ratio was 3 to 6.
